Assay outcomes as filed in PubChem BioAssay.
Measles CPE: compounds protecting cells from measles virus cytopathic effect, primary screen, measles RdRp inhibitor project, single point, MLSMR library, absorbance; Measles virus-infected cells, CPE protection; actives 1.5% (n = 140,000); protection (pct of control), % at 4 µM; in the data active = protection mostly above about 24%, no sharp cut-off; inactive = mostly below about 26%
NPY Y2 blocker: NPY-Y2 receptor antagonists, primary screen, cell-based; Neuropeptide Y receptor type 2 (Homo sapiens), P49146; NPY-Y2 expressing cells, antagonist mode; inhibition, % at 2.7 µM; actives 0.99% (n = 140,000); AID 793, 2007; in the data active = inhibition above about 17%;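 note: 0% = vehicle with agonist challenge and 100% = reference antagonist with challenge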
MDM2 E3 inh: MDM2-luciferase reporter signal enhancers, primary screen, MDM2 E3 ligase inhibitor project, cell-based, luminescence, 1536-well. actives 0.11% (n = 210,000). E3 ubiquitin-protein ligase Mdm2 (Homo sapiens), Q00987. signal enhancement, % at 5 µM. cell-based MDM2 ubiquitination luciferase reporter, 2 h; 0 = plate control, 100 = twice control, blank-subtracted;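 active = signal enhancement of 30% or more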;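 note: luminescence tracks abundance of the self-degrading MDM2-luciferase fusion protein; higher signal means inhibition of MDM2 E3 ligase activity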
Target sequence (Q00987 whole entry, looked up, the tested form may be a part): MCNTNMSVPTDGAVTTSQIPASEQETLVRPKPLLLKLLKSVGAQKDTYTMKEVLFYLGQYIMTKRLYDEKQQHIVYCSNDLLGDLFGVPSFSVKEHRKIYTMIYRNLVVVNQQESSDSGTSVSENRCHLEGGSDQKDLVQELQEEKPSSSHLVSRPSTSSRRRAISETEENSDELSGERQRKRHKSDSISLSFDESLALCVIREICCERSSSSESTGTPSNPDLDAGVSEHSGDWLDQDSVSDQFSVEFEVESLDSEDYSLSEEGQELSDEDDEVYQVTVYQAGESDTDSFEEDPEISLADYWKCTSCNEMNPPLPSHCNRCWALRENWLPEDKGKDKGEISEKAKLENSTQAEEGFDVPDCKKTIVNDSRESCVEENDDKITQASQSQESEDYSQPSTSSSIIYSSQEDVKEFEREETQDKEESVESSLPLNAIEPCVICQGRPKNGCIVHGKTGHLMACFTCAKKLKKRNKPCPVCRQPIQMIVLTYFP
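system = mammalian cells stably expressing self-ubiquitinating, self-degrading MDM2 E3–luciferase fusion | quantity = 2000 cells per well seeded | incubation = 4 h cell settling then 2 h compound exposure, 37 °C | signal = SteadyLite luminescence, 15 min reagent step | benchmarks = plate control and blank wells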
NPY1 pot ag: NPY-Y1 receptor potentiators or agonists, primary screen, cell-based; Neuropeptide Y receptor type 1 (Homo sapiens), P25929; NPY-Y1 expressing cells, potentiator/agonist activation; activation, % at 3.6 µM; actives 0.37% (n = 220,000); AID 1304, 2008; in the data active = activation above about 33%, passing the limit was not always enough;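 note: cells stimulated with NPY at EC10 then isoproterenol at EC100; 0% = low agonist plus stimulus and 100% = saturating agonist plus stimulus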
NPY Y1 blocker: NPY-Y1 receptor antagonists, primary screen, cell-based | Neuropeptide Y receptor type 1 (Homo sapiens), P25929 | HEK293-CNG Y1 cells, membrane potential fluorescence; NPY at EC95, then isoproterenol | inhibition, % at 3.6 µM | actives 1% (n = 200,000);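 active = inhibition above the campaign mean inhibition of all tested compounds plus 3 SD, cut at about 20% in these data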;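 note: 0% = DMSO wells given NPY plus isoproterenol and 100% = isoproterenol alone without NPY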
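Assay system: HEK293 Y1/CNG channel cell line; Doses: single compound dose of 3.6 µM, 0.4% DMSO; Timing: dye 3 h, compound 60 min room temperature, stimulation 45 min; Technique: Membrane-potential fluorescent dye readout; Measure: % inhibition of NPY effect.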
NPY-Y2 PAM-ag: NPY-Y2 potentiators or agonists, primary screen, cell-based; AID 1359, 2008; actives 0.45% (n = 220,000); cells expressing NPY-Y2, potentiator/agonist read-out; Neuropeptide Y receptor type 2 (Homo sapiens), P49146; activation, % at 3.6 µM; in the data active = activation above about 27%;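 note: cells stimulated with NPY near EC25 plus isoproterenol at EC100; 0% = vehicle plus submaximal agonist and 100% = vehicle plus saturating agonist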
NPY-Y1 confirm: NPY-Y1 potentiators or agonists, confirmation, cell-based; cell-based NPY-Y1 potentiator/agonist assay; actives 20% (n = 280); shares compounds with NPY1 pot ag; activation, % at 3.6 µM; in the data active = activation above about 45%;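 note: cells challenged with NPY at its EC10 plus isoproterenol stimulus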
NPY-Y2 counter: NPY-Y2 potentiators or agonists, counter-screen for NPY-Y1 potentiator project, cell-based, fluorescence | HEK293-CNG cells, membrane-potential fluorescence (FLIPR), 1536-well | actives 20% (n = 280) | shares compounds with NPY1 pot ag | AID 1649, 2009 | activation, % at 3.6 µM; in the data active = activation above about 33%
NPY-Y1 agonist: NPY-Y1 direct agonists without NPY, confirmation, counter-screen for NPY-Y1 potentiator project, cell-based, fluorescence; shares compounds with NPY1 pot ag; HEK293 Y1-CNGC, membrane potential fluorescence, agonist mode; activation, % at 3.6 µM; actives 50% (n = 280);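 active = percent activation above the mean of DMSO-only control wells plus 3 SD of those wells, cut at about 18% in these data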;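 note: cells challenged with isoproterenol plus Ro 20-1724 with no NPY in test wells; Y1 agonism lowers isoproterenol-driven cAMP and reduces probe fluorescence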
NPY-Y2 agonist: NPY-Y2 direct agonists without NPY, counter-screen for NPY-Y1 potentiator project, cell-based, fluorescence. actives 67% (n = 280). HEK293 Y2-CNGC, membrane potential fluorescence, agonist mode. shares compounds with NPY1 pot ag. activation, % at 3.6 µM;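 active = activation above the solvent-only control wells' mean plus 3 SD, cut at about 11% in these data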;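 note: 0% = DMSO with isoproterenol and 100% = 40 nM NPY maximal response; agonism lowers cAMP so well fluorescence drops in active wells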
CNGC counter: CNGC cAMP sensor activity inhibitors, counter-screen for NPY-Y1 potentiator/agonist project, cell-based, HEK293-CNG parental, membrane potential fluorescence, Y1 set; shares compounds with NPY1 pot ag; isoproterenol cAMP; inhibition, % at 3.6 µM; actives 42% (n = 280);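 active = inhibition above the mean of stimulated solvent-only control wells plus 3 SD, cut at about 22% in these data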;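 note: 0% = isoproterenol-stimulated DMSO wells and 100% = unstimulated DMSO wells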
Starred values were filed as active, the others as inactive; · = no result given. Compounds with a hit are over-represented: about 2.8% of the library has one in this group of screens.

SMILES	Measles CPE	NPY Y2 blocker	MDM2 E3 inh	NPY1 pot ag	NPY Y1 blocker	NPY-Y2 PAM-ag	NPY-Y1 confirm	NPY-Y2 counter	NPY-Y1 agonist	NPY-Y2 agonist	CNGC counter
CC1CCN(CCCNC(=O)c2ccc(Cn3c(=S)[nH]c4ccc(Br)cc4c3=O)cc2)CC1	·	·	-8	-28	9	-6	·	·	·	·	·
Cc1ccn2c(Nc3ccccc3C)c(-c3ccncc3)nc2c1	9	0	2	41*	-4	30	59*	50*	36*	50*	27*
CNCC(O)COc1cccc(OC)c1 (stereo unspecified)	·	·	-12	56*	-8	24	15	14	10	18*	-3
COc1ccc(C(=O)NC2CCCCCC2)cc1S(=O)(=O)Nc1ccc(Br)cc1	32*	2	-10	48*	-3	26	44*	31	42*	31*	40*
COc1cc(/C=N/NC(=O)C(Cc2c[nH]c3ccccc23)NC(=O)OCC(C)C)cc([N+](=O)[O-])c1OCc1ccccc1 (stereo unspecified)	·	·	9	39*	-4	25	34	30	24*	38*	25*
CCN1CCN(c2nc3ccccc3nc2C(C#N)C(=O)OCc2ccccc2)CC1 (stereo unspecified)	40	7	-21	40*	-3	20	62*	47*	41*	54*	53*
CC(=O)c1c(C)nc(-c2ccc(Cl)cc2)nc1N	·	·	1	88*	-2	-10	4	-2	-12	-8	-6
O=C1/C(=C/c2cccc(Br)c2)SC(=S)N1/N=C/c1cc([N+](=O)[O-])ccc1O	·	·	-10	30	·	3	·	·	·	·	·
C/C(=N\NC(=S)Nc1cc(S(=O)(=O)N2CCOCC2)ccc1Cl)c1ccccc1F	11	4	-1	-9	0	-11	·	·	·	·	·
CC1(C)Cc2c(sc3c4nnnn4c4nnnn4c23)CO1	16	1	0	-7	1	0	·	·	·	·	·
CCNC(=O)c1cc(Br)ccc1Cl	2	0	-10	51*	-2	-10	6	3	0	8	9
C/C(N)=C(/C#N)C(=O)COC(=O)c1cc(-c2ccc(Br)cc2)nc2ccccc12	9	-1	-9	-12	3	5	·	·	·	·	·
COC(=O)c1ccc(/C=N/Nc2nc(N3CCCCC3)nc(N3CCCCC3)n2)cc1	·	·	-29	72*	4	-13	-21	-15	-27	-16	-13
CCCCC(=O)NS(=O)(=O)c1ccc(NS(C)(=O)=O)cc1	4	2	5	10	-7	-1	·	·	·	·	·
Cc1cc(=O)n2[nH]c(-c3ccc(F)cc3)nc2n1	4	2	-14	-5	-2	6	·	·	·	·	·
COCc1cc(C)nc(SCC[N+](C)(C)CC(=O)Nc2cccc(C(F)(F)F)c2)c1C#N	·	·	-19	54*	-4	-6	22	12	16	6	4
O=[N+]([O-])c1ccc(/C=C/C2=NN(c3ccccc3)C(c3ccco3)C2)o1 (stereo unspecified)	·	·	-8	36*	-6	22	60*	45*	56*	58*	45*
NC(=NC(=O)c1ccccc1)N1CCN(C(c2ccccc2)c2ccccc2)CC1	·	·	-3	30	·	12	·	·	·	·	·
COC(=O)COc1ccc(S(=O)(=O)NCCC2=CCCCC2)cc1Cl	19	5	-9	56*	1	20	57*	31	52*	39*	49*
COc1ccccc1NS(=O)(=O)c1cc(N/C(=N\S(=O)(=O)c2ccccc2)c2ccc(F)cc2)ccc1Cl	8	-5	1	43*	-13	28	39	26	25*	24*	43*
CCC(C(=O)Nc1ccc(C(=O)N2CCCC2)cc1)c1ccccc1 (stereo unspecified)	·	·	13	2	3	8	·	·	·	·	·
COCCn1c(SCC(=O)N2CCC(C)CC2)nc2ccccc2c1=O	21	5	-6	9	6	-10	·	·	·	·	·
COc1ccc2cc(C3(C)NC(=O)NC3=O)ccc2c1 (stereo unspecified)	12	-1	-14	68*	-7	8	0	-5	-6	-3	-8
CCc1nc2sc(C(C)=O)c(N)c2c2c1CCCC2	·	·	-3	6	·	-17	·	·	·	·	·
COc1ccc(CNC(=O)COc2cc(=O)n(C)c3ccccc23)cc1	·	·	24	8	5	-1	·	·	·	·	·
CC(Oc1ccc2ccc(=O)oc2c1)C(=O)c1ccccc1 (stereo unspecified)	15	2	7	-1	0	0	·	·	·	·	·
O=C(CC1NCCc2ccccc21)Nc1ccc(Cl)cc1 (stereo unspecified)	·	·	10	56*	1	-12	-8	-5	-17	-10	-2
O=C(CSc1nc2cc(Cl)ccc2s1)Nc1cccc(S(=O)(=O)N2CCOCC2)c1	3	2	-7	-7	-2	9	·	·	·	·	·
N#Cc1c(N2CCOCC2)nc(-c2ccco2)c2c1CCCC2	6	2	-17	-1	1	13	·	·	·	·	·
O=C(Nc1ccc(S(=O)(=O)Nc2ccccc2)cc1)c1ccc(CN2CCOCC2)cc1	·	·	-31	-30	11	-2	·	·	·	·	·
